# Assay outcomes as filed in PubChem.
# OX1R antag-1 = blocks the human orexin 1 receptor; O43613; OX1R-expressing cells, FRET antagonist read-out; inhibition, % at 6.6 µM; actives 1.8% (n = 330,000); AID 485270; in the data active = inhibition mostly above about 38%, no sharp cut-off; inactive = mostly below about 40%;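 also: 0% = agonist challenge alone and 100% = reference antagonist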
# Target sequence (O43613 whole entry, looked up): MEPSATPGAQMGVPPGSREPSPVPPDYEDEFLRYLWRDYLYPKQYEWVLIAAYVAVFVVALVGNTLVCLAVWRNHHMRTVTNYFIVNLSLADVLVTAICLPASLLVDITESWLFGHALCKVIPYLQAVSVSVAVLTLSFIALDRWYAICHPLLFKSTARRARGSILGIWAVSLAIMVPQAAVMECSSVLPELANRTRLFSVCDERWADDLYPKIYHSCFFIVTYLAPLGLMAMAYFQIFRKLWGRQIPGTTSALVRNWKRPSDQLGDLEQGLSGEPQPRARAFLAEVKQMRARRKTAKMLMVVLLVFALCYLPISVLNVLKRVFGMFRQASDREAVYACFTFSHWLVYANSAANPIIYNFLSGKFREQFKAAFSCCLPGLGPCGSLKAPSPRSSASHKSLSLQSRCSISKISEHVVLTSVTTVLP
# CHO parental Ca = signal in parental CHO cells, OX1R antagonist counter-screen | inhibition, % at 5.6 µM | parental CHO-K1, ATP-induced calcium, Fluo-8 fluorescence | actives 0.63% (n = 330,000);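 active = inhibition above that plate's mean sample inhibition plus 3 SD, cut at about 26% in these data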;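 also: 0% = ATP-challenged DMSO wells and 100% = DMSO wells without ATP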
#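 Material: Parental CHO cells | Reagent: ATP | Compound dosing: Single nominal dose of 5.6 µM per compound | Detection: Intracellular calcium via Fluo-8 no-wash fluorescent dye | Read-out: % inhibition of ATP-induced calcium mobilization | Benchmarks: Low control ATP plus DMSO, high control DMSO only | Replicates: Singlicate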
# OX1R antag-2 = blocks the human orexin 1 receptor | CHO/OX1R cells, Fluo-8 calcium fluorescence, orexin A | inhibition, % at 5 µM | actives 0.43% (n = 330,000) | O43613;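 active = inhibition above its plate's threshold, mean inhibition of all tested compounds on the plate plus 3 SD, cut at about 37% in these data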;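 also: 0% = orexin A challenge wells and 100% = SB-334867-A antagonist wells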
# TAAR1 antag = antagonists of human TAAR1. Q96RJ0. CHO RD-HGA16 TAAR1, Fluo-8 calcium fluorescence, antagonist. inhibition, % at 3 µM. actives 1.5% (n = 360,000);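 active = inhibition above a per-plate cutoff, the mean inhibition of test compounds on that plate plus 3 SD, cut at about 49% in these data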;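 also: 0% = DMSO plus EC80 beta-PEA response and 100% = DMSO alone without agonist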
#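 System: CHO RD-HGA16 cells bearing hTAAR1. Reagent: EC80 β-phenethylamine stimulus. Schedule: seeding 17-24 h prior, 75-min 37 °C, 30-min RT dye loading. Signal: Fluo-8 intracellular calcium dye fluorescence, real-time kinetic reads. Read-out: % inhibition from peak post-agonist over basal fluorescence ratio. Benchmarks: vehicle wells and EC80 agonist wells. Replicates: n of 1.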
# TAAR1 agonist = human TAAR1 agonism | Q96RJ0 | CHO RD-HGA16 TAAR1, Fluo-8 calcium fluorescence; vehicle wells 0%, saturating PEA agonist 100% | activation, % at 3 µM | actives 0.99% (n = 360,000);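 active = activation above the mean activation of all test compounds in the run plus 3 SD, cut at about 38% in these data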
#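 System: CHO RD-HGA16 cells carrying human TAAR1 plus Gα16; Incubation: 17-24 h seeding, 75 min 37 °C dye, 30 min RT; Measured by: Fluo-8 fluorescence, 5 s baseline then 140 s kinetic read; Control set: DMSO and PEA EC100; Replication: single well for each compound.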
# GPR7 antagonist = human neuropeptides B/W receptor 1 antagonism; inhibition, % at 4.4 µM; AID 1861; actives 1.1% (n = 290,000); GPR7-expressing cells, fluorescence antagonist assay; P48145; in the data active = inhibition above about 16%, passing the limit was not always enough;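 also: cells stimulated with the agonist NPW; 0% = agonist with vehicle and 100% = vehicle without agonist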
# Target sequence (P48145 whole entry, looked up): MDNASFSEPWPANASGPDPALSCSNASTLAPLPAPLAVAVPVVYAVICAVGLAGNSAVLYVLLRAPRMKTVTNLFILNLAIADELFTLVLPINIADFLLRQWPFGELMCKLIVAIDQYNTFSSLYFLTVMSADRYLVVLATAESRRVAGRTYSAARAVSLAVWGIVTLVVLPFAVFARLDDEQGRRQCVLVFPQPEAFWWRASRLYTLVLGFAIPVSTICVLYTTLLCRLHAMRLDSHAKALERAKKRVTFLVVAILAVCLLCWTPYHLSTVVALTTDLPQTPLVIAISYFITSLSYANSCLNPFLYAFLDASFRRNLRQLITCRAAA
# Numbers without * were called inactive; nt = not tested or not shown. Sampled rows, rich in hits. Any-hit rate of the full collection: about 4.5%.
SMILES,OX1R antag-1,CHO parental Ca,OX1R antag-2,TAAR1 antag,TAAR1 agonist,GPR7 antagonist
COCCN1Cc2cc(C(=O)OC)c3c(c2C1=O)c1cc(F)ccc1n3S(=O)(=O)c1ccc(C)cc1,nt,nt,nt,-46.5,-2.0,nt
CCOc1ccccc1OCC(=O)OCC(=O)NNC(=O)c1ccc([N+](=O)[O-])cc1,54.9*,-10.7,-3.6,-13.3,2.2,-18.3
Cc1nc(SCC(=O)Nc2nccs2)c(C#N)c(C)c1C,1.5,-14.0,-0.6,-3.4,1.6,nt
COc1ccc(-c2cc(C(=O)Nc3ccc(F)cc3F)no2)cc1,0.6,2.1,-27.0,-12.8,5.3,-1.9
CCSc1nnc(-c2cc(Br)ccc2N=Cc2c(C)[nH]n(-c3ccccc3)c2=O)c(=O)[nH]1,75.4*,-10.9,-17.9,-17.6,-1.1,5.5
COc1ccc(CCNc2ccc([N+](=O)[O-])cn2)cc1,nt,nt,nt,21.6,3.7,7.3
CC(C)CSc1nnc2c(n1)[nH]c1ccccc12,9.8,-4.1,-9.3,-15.8,-0.9,0.0
Cc1cc(Nc2cc(Cl)cc(Cl)c2)cc(=O)n1-c1cc(Cl)cc(Cl)c1,nt,nt,nt,-12.8,1.4,nt
O=C(Nc1ccccc1C(=O)N1CCOCC1)c1ccc(Br)cc1,8.5,-8.8,-22.7,nt,nt,-7.3
O=C(Nc1ccccc1C(=O)Nc1nccs1)c1ccccc1,nt,nt,nt,23.4,4.3,nt
COc1ccc(C)cc1NC(=O)c1nn(C)c(C(=O)Nc2cc(C)ccc2OC)c1[N+](=O)[O-],33.8*,-16.6,-5.0,-29.9,4.1,-20.3
CCn1c(SCC(=O)Nc2nc3c(s2)CCCC3)nnc1-c1ccccc1,48.8*,-26.2,-11.7,18.7,4.5,-10.1
CC(=Nc1ccc(Cl)cc1N)c1c(O)cc(C)oc1=O,nt,nt,nt,6.1,-2.1,nt
COC(=O)C[C@@H]1C[C@H]2c3cc(NC(=O)Nc4ccccc4F)ccc3O[C@H]2[C@H](CO)O1,nt,nt,nt,6.2,0.0,nt
O=c1[nH][nH]c(=O)c2cc([N+](=O)[O-])ccc12,51.7*,-6.6,-13.9,-4.7,2.2,nt
CCCc1cc(=O)n2[nH]c(Cc3ccccc3)nc2n1,21.5,-14.9,-23.1,-14.8,9.5,17.6*
C=CCn1c(SCC(N)=O)nnc1-c1cccc(Br)c1,9.7,-15.0,-4.5,-3.4,-0.1,-5.8
Cc1ccc(S(=O)(=O)N2CCN(C(=O)CN3C(=O)c4ccc([N+](=O)[O-])cc4C3=O)CC2)c(C)c1,30.7,-9.0,-3.5,-3.5,-0.4,nt
C=CCN(C(=O)c1cccc(C(F)(F)F)c1)C1(C(=O)Nc2ccccc2)CCN(C(C)C)CC1,9.6,-22.6,-38.1,11.0,11.3,18.4*
COc1cccc(/C=N/NC(=O)C(=O)NCc2ccco2)c1O,41.1*,-12.7,0.7,12.1,-1.1,-9.1
CCc1cc2c(nc1CC)CCCN2Cc1ccccc1C(F)(F)F,nt,nt,nt,-16.3,-0.8,nt
Cc1ccc(CNc2nc(N)c([N+](=O)[O-])c(NCCO)n2)cc1,21.2,-25.1,-27.0,-1.0,7.7,-16.5
Cc1ccc2c(c1)CCCN2S(=O)(=O)c1cccc(C(=O)Nc2ccccc2C(=O)O)c1,57.5*,-6.3,-23.8,-81.2,-2.2,0.2
COCCN1CCN(C(=O)c2ccc3oc(CCc4ccccc4)nc3c2)CC1,-6.7,-6.4,-5.8,-18.5,3.3,-5.4
CCC(O)C1CCN(C(=O)c2cc(COc3ccc4ncccc4c3)on2)CC1 (stereo not drawn),30.3,31.4*,12.1,4.1,9.5,12.7
SMILES,OX1R antag-1,CHO parental Ca,OX1R antag-2,TAAR1 antag,TAAR1 agonist,GPR7 antagonist
O=C(NC(=S)Nc1ccc2[nH]c(=O)[nH]c2c1)c1ccccc1[N+](=O)[O-],11.7,6.0,-8.1,-16.9,9.2,-14.1
COc1ccc(-n2nc3c(N4CCC(C(=O)NCc5ccccc5C)CC4)nnc(C)c3c2C)cc1,2.1,-23.9,-18.6,nt,nt,-4.4
Cc1c(C(=O)N/N=C/c2ccc(O)cc2)sc(=S)n1C,60.1,8.0,5.0,-6.9,-0.7,-3.9
C=CCn1c(SCCC)nc(O)cc1=O,0.2,-14.1,-12.8,-17.0,60.5*,-3.1
CN(C)c1ccc(/C=C/c2nc3ccccc3c(=O)n2CCO)cc1,51.7*,7.1,3.5,27.9,19.2,0.8
COc1cc(-c2ccc3oc(-c4ccsc4)cc(=O)c3c2)cc(OC)c1OC,67.3*,-19.9,9.0,49.9*,9.1,nt
Cc1ccc2cc(C(c3nnnn3C3CCCC3)N3CCN(c4ccc(F)cc4)CC3)c(=O)[nH]c2c1 (stereo not drawn),9.9,-26.3,-20.5,-2.7,8.0,4.0
O=C(Oc1ccc[nH]c1=O)c1cc([N+](=O)[O-])cc([N+](=O)[O-])c1,68.5*,7.5,0.0,-22.4,0.4,-7.0
O=C(Nc1ncc([N+](=O)[O-])s1)c1ccc2c(c1)OCO2,59.7,29.0*,-1.5,15.5,6.2,-13.5
CC(=O)Nc1ccc(S(=O)(=O)N(Cc2ccccc2)C(C)C)cc1,43.1*,3.2,-8.2,13.2,9.3,10.2
CCC(=O)C1CCCN(C(=O)CCc2nnc(-c3ccc(C(C)=O)s3)o2)C1 (stereo not drawn),38.0*,-9.6,-14.0,-4.1,0.7,-12.8
Cc1noc(C)c1COc1cccc(C(=O)Oc2ccc3c(c2)OCO3)c1,13.8,-11.9,-2.9,3.3,-1.0,18.1*
COc1ccc(NC(=O)COC(=O)CNC(=O)c2cccs2)cc1Cl,3.5,-9.4,-17.8,22.4,21.8,nt
CC(C)(C)CC(C)(C)c1ccc(OCCOCC[N+](C)(C)Cc2ccccc2)cc1,8.6,12.5,10.8,3.3,39.8*,nt
Cn1c(=O)c2c(ncn2CC(=O)Nc2nc(-c3ccccc3Cl)cs2)n(C)c1=O,10.1,-6.1,3.7,19.3,38.9*,-7.3
O=C(NCCN1C(=O)S/C(=C\c2cccs2)C1=O)c1ccco1,43.7,-30.3,-22.0,-14.3,-0.4,-10.0
O=[N+]([O-])c1ccc(N2CCN(C(=S)Nc3ccccc3)CC2)cc1,51.2,14.6,18.0,-5.8,2.7,-11.1
COCCN(C(=O)COC(=O)CCCOc1ccccc1)c1c(N)n(Cc2ccccc2)c(=O)[nH]c1=O,18.0,-14.8,-20.4,-21.7,0.8,nt
CCN(CC)C(=O)CSc1nc(Cc2ccccc2)nc2ccccc12,nt,nt,nt,-7.2,2.7,-11.4
COc1ccc(-n2nc(C(=O)NCC(=O)NCc3cccc(F)c3)c3ccccc3c2=O)cc1Cl,9.7,-4.1,-21.9,49.9*,14.7,7.2
Cc1cc(C)c(CN2CCN(C(=O)Cn3cc(C)c(=O)[nH]c3=O)CC2)c(C)c1,nt,nt,nt,-11.6,-0.8,nt
